Experimental data from the EternaBench riboswitch data.

Test system: MS2 coat protein
Experiment: apparent Kd, MS2 coat protein; higher = weaker binding; RNA-MaP array; FMN 200 µM where present
Summary of the method: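 Apparent Kd: the median of filtered binding-curve fits from single clusters. Designs were transcribed on Illumina sequencing-chip clusters by stalled E. coli RNA polymerase and titrated with SNAP-549-labelled MS2 coat protein from 0.7 or 1.5 nM, doubling to 3 µM, in 100 mM Tris-HCl pH 7.5, 80 mM KCl, 4 mM MgCl2, BSA, DTT, yeast tRNA and Tween-20. Each series ran without and then with constant ligand, and green signal was normalised to red-channel RNA signal and control-cluster median Fmax.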

[1] = designed as: OFF switch for flavin mononucleotide, no ligand
[2] = ligand present: flavin mononucleotide, designed as: OFF switch for flavin mononucleotide
[3] = designed as: ON switch for flavin mononucleotide, no ligand
[4] = ligand present: flavin mononucleotide, designed as: ON switch for flavin mononucleotide

Sequence | apparent Kd [1] [µM] | apparent Kd [2] [µM] | apparent Kd [3] [µM] | apparent Kd [4] [µM]
AGGGAGUUAGGAUAUGCUGCUCGUCACUUGCGUGAUGAGUAGCAGAAGGAACAUGAGGAUCACCCAUGUAAAAA | 0.0312 | 0.0303 |  | 
AAUAAACUCACAGGAUAUAGCAGAGGUCGCGUGAACUUACAGGCGACGAGGCUAGAAGGGUGACCACAUGAGGAUCACCCAUGU |  |  | 0.858 | 0.0958
ACCAGGGAUUCAGGAUAUAUUAGCCGAGGCCGCGUAGAAGGGAAAUCCUGACAUGAGGAUCACCCAUGUCGACCCGCCUUCCUA |  |  | 0.0476 | 0.0468
AGCACGAAGAUUAUUAUGAAUAAACAUGAGGAUCACCCAUGUAAGGAUAUCGACUCGAAUAGAGUCGAGAAGGUACAUACGUGC | 0.011 | 0.0518 |  | 
UCGCUGCGAGGAUAUACAUGAGGAUCACCCAUGUACGGGUCCGGGUUUUCGUCCAUUAGUAGAAGGCGCAGUGA | 0.156 | 0.0606 |  | 
GAGUGGUGGAGAGGAUAUACAUUGUUAUUCACUGUAGAAGGUUCUAACAUGAGGAUCACCCAUGUAGGACUAUUCCUGUGUUUU |  |  | 0.0134 | 0.0104
GGUUGGCGAGGAUAUACAUGAGGAUCACCCAUGUGGUCCUGCGAUAGAAUAGCCCUUUGUAGAAGGCGCGGGUC | 0.044 | 0.0381 |  | 
AUCAGCUCGUGAGGAUAUACAACACUGCUUCGGCAGUGUAUUAAGAUCACAUGAGGAUCACCCAUGUAGAAGGCACGAGCUGAU | 0.0135 | 0.278 |  | 
GGCGAACAGGCUAACAUGAGGAUCACCCAUGUGGACUCAUGGUAGGAUAUCGGGAAGGAGGAAACCGAGAAGGGCCGGUGAGCU |  |  | 0.0677 | 0.0263
UACUUCCGAGGAUAUACAUGAGGAUCACCCAUGUGCUUCAGCAUUUUUUGAUGCAUGGGUAGAAGGCGGUAGUU | 0.315 | 0.27 |  | 
GGGUUGUGAGGAUAUUAGUUGUACGUCAAUAGACGUGUGGGUGAGAAGGCACAUGAGGAUCACCCAUGUUCCUG | 0.181 | 0.169 |  | 
GUAGGGUCAGGAUAUACGGGCGGGAGGAUGUAUUGUAGUUGGUAGAAGGGACAUGAGGAUCACCCAUGUGAGAA | 0.0343 | 0.0305 |  | 
UUAAAUCAUGUAGGAUAUGCAUGGCGAAGCUACGCAGAAGGACAUGAGGAUCACCCAUGUUAAAGCUACCGUAUACGGUGGCAA | 0.131 | 0.174 |  | 
UUGGACGUCGUAGGAUAUGUAGGAUAUUCCUACAUGAGGAUCACCCAUGUUGACAUGGAAGAAGGACAGACGGACGAUGUCCAU |  |  | 0.337 | 0.00852
GUAUGCAUGAGGUAGGAUAUCCAAAACAAAACAUGAGGAUCACCCAUGUAAACAAACAACAAAUGGGAGAAGGACCACAUGUAUAC |  |  | 0.0244 | 0.0113
UUGCUACAUGAGGAUCACCCAUGUCAGGAUAUUGUGUAUAGCGUGGAAGCUCUGUCGAUAAGAAGGGACUGUCU | 0.0256 | 0.0233 |  | 
UCCCGAAGGCGGGCCGACCAUACAUGAGGAUCACCCAUGUCGAGAAGGUGCUCACGGGUGGGUGGCAAGGAUAUCGGGUCGGAU |  |  | 0.0938 | 0.0423
GCAUUGAUAACAGGAUAUAUGAAUCCUACAUGAGGAUCACCCAUGUAGGUGAUCAGCCGUGAUUAGUAGAAGGGUUAUCAAUGC |  |  | 0.013 | 0.00649
UGGUACUAGGGAGGAUAUGGGAAGAUACAUGAGGAUCACCCAUGUUUAAGAAUGCCGAGAGGCAACUAGAAGGCCCUAGUACCA |  |  | 0.529 | 0.0192
GGAUGAGAAACUCAUCCAAUACGAACAUGAGGAUCACCCAUGUAGGAUAUGCUACUCAAAGAGUAGCAGAAGGACAUGUGUCUU | 0.0274 | 0.159 |  | 
AAUAACAGAGGAUAUACUAUUUUAUGUGUUUAUUGUUUUAAACAUGAGGAUCACCCAUGUAGAAGGCUGAAUAA | 0.0293 | 0.0443 |  | 
AAAAGACAUGAGGAUCACCCAUGUAAAGACAUAGGAGGAUAUGUCUUGAAAAAAGACUUGACAGAAGGCCUUUGUC |  |  | 0.0238 | 0.0208
UAAGCGCAGGAGAAGGGCACUGGACGCUCGCUACAUGAGGAUCACCCAUGUGCAGGAUAUCCGGCGCCGCCCGCAAACUCGGCG | 0.00514 | 0.0133 |  | 
ACAUGAGGAUCACCCAUGUUAUCAGGGACUUCAAUUAUUUGUAGAAGGAUGUUUUCUUGUUAGUCAUAGGAUAUACAAUUAAAU | 0.016 | 0.0153 |  | 
UCUUUGUUUGUGAGGAUAUCGGUGGGAUGGGUUGUCGAGAAGGCACAUGAGGAUCACCCAUGUGUGGGACAGCA | 0.0153 | 0.0152 |  | 
GCCAUCGCAUGAGGAUAUGGACAGCUUUGCUGUCCAGAAGGCAUGUCAAUAGACAUGAGGAUCACCCAUGUAGUUAAGAUGGCA |  |  | 0.771 | 0.0522
UUCGCUAAGGUGUAGCGAGACAUGCAAGAAGGGUGAAGAACAUGAGGAUCACCCAUGUAGACGGUACAGGAUAUUGAUUGACGA |  |  | 0.128 | 0.0893
ACUCGUGGACAGAAGGCGACAUGAGGAUCACCCAUGUUGGCUCGGGUAUGACCAAUCCGCAUGAUCGAGGAUAUGUCUGCGGGC | 0.326 | 0.0161 |  | 

Sequence | apparent Kd [1] [µM] | apparent Kd [2] [µM] | apparent Kd [3] [µM] | apparent Kd [4] [µM]
CUCGUCUGGAAACGGAGCGGCCAACAUGAGGAUCACCCAUGUGAGGAUAUGCCUACUAAAAGUAGGCAGAAGGCGCACUUGGCA | 0.0236 | 0.0341 |  | 
AGGAAGUGCCAGAAGGCUCCUGGAAUCCUAGGGAGAGGAUAUGGCACAUGAGGAUCACCCAUGUGGUAGAUCUGUUUCGAAGUG | 0.0934 | 0.0311 |  | 
UUAAUCUAUACAGGAUAUCCAUACGCUGCAUACGGAGAAGGGUAACAAUCAUGAGGACAUGAGGAUCACCCAUGUUGUGACCAU |  |  | 0.198 | 0.0971
CUUGUUUAAGUGAGGAUAUACUGUUAGUAAUGAUUGUAGAAGGUACAUGAGGAUCACCCAUGUUUAUUUAUAUU | 0.0178 | 0.0167 |  | 
ACGAAACAUGAGGAUCACCCAUGUGAGGAUAUGUAAAUAGUAAACAAAUAAGAAAUAAACAGAAGGCACACAGG | 0.0329 | 0.067 |  | 
GCCAUCGCAUGAGGAUAUGGACAGGUUUCCUGUCCAGAAGGCAUGUCAUAAGACAUGAGGAUCACCCAUGUAGUUAAGAUGGCA |  |  | 0.908 | 0.0459
AAUUGGAUGCAGAAGGCAUGGACGACUCGUCACAUUAACAUGAGGAUCACCCAUGUCAAAAGACAUGAGGAUAUGCAUCCUAAA |  |  | 0.233 | 0.0136
GUUUCUAUAAGUUAUAAUAAAUAGUCAGAAGGUGAUACUACGACAUGAGGAUCACCCAUGUUUUUCAAGGAUAUGAUGUUACUC |  |  | 0.373 | 0.05
AAAAGAUGAGGAUAUAUAUGGAAUCCAAGGCAUGUGCUCUCACAUGAGGAUCACCCAUGUAGAAGGCAUCUGCC | 0.0101 | 0.013 |  | 
GUCGUGUGAGGAUAUGGAUAGACGCAGUGACAGUCAGCGACCUAGAAGGCACAUGAGGAUCACCCAUGUAUGUG | 0.0472 | 0.1 |  | 
GACGUACAUGAGGAUCACCCAUGUACAGACGUACAAGGAUAUGUGUGGAAACCGUACUAUACAGAAGGUGUUUGUC |  |  | 0.0157 | 0.015
CAAAAGCGAGGAUAUACAUGAGGAUCACCCAUGUGGCAGCCAUGUAGGAGUGACGUCGGUAGAAGGCGCACCCU | 0.0998 | 0.141 |  | 
GCACGACAUGUAGGAUAUCGAGCGCCGAGCGCUCGAGAAGGACAUGAGGAUCACCCAUGUAUUCCGAGUGAGUCAGGUCGUGCA | 0.0175 | 0.0234 |  | 
UUUUAACAUGAGGAUCACCCAUGUGAGGAUAUCGAAAUUUAUAUUUAUAUUAAUUAUUCGAGAAGGCACAUUUU | 0.163 | 0.133 |  | 
CCAUGGAAUGUAGGAUAUGACUGACAAAGUCAGUUAGAAGGACAUGAGGAUCACCCAUGUAGGAAACAACCACAUAAACCAUGG | 0.00762 | 0.00697 |  | 
UGGUACUAGGGAGGAUAUGGGAAGAUACAUGAGGAUCACCCAUGUUUAAGAAUGCCGAGAGACAACUAGAAGGCCCUAGUACCU |  |  | 0.24 | 0.0222
CAGGUAGACUGAGGAUAUACAUGACUUAGUCUAUCUAGGUCAUUAACCACAUGAGGAUCACCCAUGUAGAAGGCAGUCUGCCUG | 0.0163 | 0.0196 |  | 
UGAUAGGACAGAGGAUAUACGUGCUAGAGAUACUAGCAAAGUUUCCUCACAUGAGGAUCACCCAUGUAGAAGGCUGUCCUAUCU | 0.0249 | 0.521 |  | 
UGUCCAUAGCAGAAGGCAUGUCAAAAGACAUGAGGAUCACCCAUGUAAGCAUGAGGAUAUGCUAUGGACUAAGAGCGAAAGCUC | 0.00914 | 0.00578 |  | 
AGCGAGAUAGGCAAGGAUAUGCUGGGUUUCACAUGAGGAUCACCCAUGUCAUAGGUAAUGUCCGAGCAGAAGGUGCAUUCUCUUU |  |  | 0.171 | 0.0217
AAAUCCUACGAAGGAUAUACAAACAUGAGGAUCACCCAUGUGUCUUUCGUGUAACUGGAAUUCGGGUAGAAGGUCGUAGACAUA | 0.017 | 0.0226 |  | 
UGUCGGAGCAGAGGAUAUUACAUGAGGAUCACCCAUGUAUGAACCAAUAGCUGGAAACAUCAAUGUAAGAAGGCUGCUCCGACA | 0.0102 | 0.0725 |  | 
UUGGACGUCGUAGGAUAUGUAGGAUAUUCCUACAUGAGGAUCACCCAUGUAGACAUGGAAGAAGGACAGAAGGACGAUGUCCAU |  |  | 0.0259 | 0.00479
UUCAAAUUCGUAGGAUAUGUAUAAAUUUUCUACAUGAGGAUCACCCAUGUUACCAUUUUAAAUUGACAGAAGGACGUAAUCUAA |  |  | 0.0225 | 0.00874
CUGAGCAGUCAAGGAUAUCACGUCGAAUAGACGUGAGAAGGUGACCAAUACAUGAGGAUCACCCAUGUAAUACAUGAAGCUCAG |  |  | 0.0381 | 0.0174
AAAAAGUCAGGAUAUGCUUAUAAUAAGAAAAUUAGAGAUAUGCAGAAGGGACAUGAGGAUCACCCAUGUAAAAA | 0.0353 | 0.0378 |  | 
AGUGUGUGGCAGGAUAUGCGAUUUGUCGGUGUAGCAGAAGGGUCUACAUGAGGAUCACCCAUGUGUGCGGUUGA | 0.438 | 0.446 |  | 
